Assay results taken from ChEMBL document CHEMBL1154716, “Synthesis of some new S-triazine based chalcones and their derivatives as potent antimicrobial agents” (2010).
Converted amounts (≈) assume the structure as drawn. The source made the active and inactive calls. No cut-off for these calls is given here.

Assays:
Staphylococcus aureus [1] = assay: Antimicrobial activity against Staphylococcus aureus at 10 ug/disk after 24 hrs by disk diffusion assay; assay type: functional
In short: (§1)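 Disc diffusion on 4 mm filter discs. Bacteria are grown overnight in LB at 28 C, then adjusted in saline to 1.0 × 10^5 cfu/ml. The suspension is mixed into top agar over peptone agar plates. Plates are incubated 24 h at 28 C, and growth-inhibition zone diameter is measured. Streptomycin and ampicillin controls are applied from a 1 mg/ml stock. Tests are done in duplicate.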

Bacillus cereus [2] = assay: Antimicrobial activity against Bacillus cereus at 1 umol/disk after 24 hrs by disk diffusion assay; assay type: functional; in short: as §1
Escherichia coli [3] = assay: Antimicrobial activity against Escherichia coli at 1 umol/disk after 24 hrs by disk diffusion assay; assay type: functional; in short: as §1
Listeria monocytogenes [4] = assay: Antimicrobial activity against Listeria monocytogenes at 1 umol/disk after 24 hrs by disk diffusion assay; assay type: functional; in short: as §1
Escherichia coli [5] = assay: Antimicrobial activity against Escherichia coli at 1 umol/spot after 18 hrs by TLC-bioautographic method; assay type: functional
In short: (§2)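 TLC bioautography. Samples are spotted on silica gel TLC plates, then sprayed with bacteria (1.0 × 10^5 cfu/ml) in tryptic soy broth. Plates are incubated 18 h at 37 C and sprayed with 3% aqueous p-iodonitrotetrazolium violet. After a further 3 h, growth is stopped with 70% EtOH. White zones on a pink background are scored as inhibition-zone diameter with standard errors.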

Listeria monocytogenes [6] = assay: Antimicrobial activity against Listeria monocytogenes after 24 hrs by microdilution technique; assay type: functional
In short: (§3)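 Broth microdilution in LB medium. Inoculum is 1.0 × 10^4 cfu per well, from a saline-adjusted suspension of 1.0 × 10^5 cfu/ml. Compounds are dissolved in DMSO. Incubated 24 h at 28 C. MIC is the lowest concentration with no visible growth under a binocular microscope. MBC is read by subculture into fresh broth for 72 h, with no growth taken as 99.5% kill. OD is read at 655 nm.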

Salmonella typhimurium [7] = assay: Antimicrobial activity against Salmonella Typhimurium at 1 umol/disk after 24 hrs by disk diffusion assay; assay type: functional, organism-based; conditions: Salmonella enterica subsp. enterica serovar Typhimurium; in short: as §1
Micrococcus flavus [8] = assay: Antimicrobial activity against Micrococcus flavus after 24 hrs by microdilution technique; assay type: functional; in short: as §3
Escherichia coli [9] = assay: Antimicrobial activity against Escherichia coli after 24 hrs by microdilution technique; assay type: functional; in short: as §3
Salmonella typhimurium [10] = assay: Antimicrobial activity against Salmonella Typhimurium after 24 hrs by microdilution technique; assay type: functional, Salmonella enterica subsp. enterica serovar Typhimurium; conditions: Salmonella enterica; in short: as §3
Salmonella typhimurium [11] = assay: Antimicrobial activity against Salmonella Typhimurium at 1 umol/spot after 18 hrs by TLC-bioautographic method; assay type: functional; in short: as §2
Enterobacter cloacae [12] = assay: Antimicrobial activity against Enterobacter cloacae at 1 umol/spot after 18 hrs by TLC-bioautographic method; assay type: functional; in short: as §2
Micrococcus flavus [13] = assay: Antimicrobial activity against Micrococcus flavus at 1 umol/spot after 18 hrs by TLC-bioautographic method; assay type: functional; in short: as §2
Staphylococcus aureus [14] = assay: Antimicrobial activity against Staphylococcus aureus at 1 umol/disk after 24 hrs by disk diffusion assay; assay type: functional; in short: as §1
Listeria monocytogenes [15] = assay: Antimicrobial activity against Listeria monocytogenes at 1 umol/spot after 18 hrs by TLC-bioautographic method; assay type: functional; in short: as §2
Staphylococcus aureus [16] = assay: Antimicrobial activity against Staphylococcus aureus after 24 hrs by microdilution technique; assay type: functional; in short: as §3
Pseudomonas aeruginosa [17] = assay: Antimicrobial activity against Pseudomonas aeruginosa after 24 hrs by microdilution technique; assay type: functional; in short: as §3
Pseudomonas aeruginosa [18] = assay: Antimicrobial activity against Pseudomonas aeruginosa at 1 umol/spot after 18 hrs by TLC-bioautographic method; assay type: functional; in short: as §2
Bacillus cereus [19] = assay: Antimicrobial activity against Bacillus cereus after 24 hrs by microdilution technique; assay type: functional; in short: as §3
Enterobacter cloacae [20] = assay: Antimicrobial activity against Enterobacter cloacae after 24 hrs by microdilution technique; assay type: functional; in short: as §3
Listeria monocytogenes [21] = assay: Antimicrobial activity against Listeria monocytogenes at 10 ug/disk after 24 hrs by disk diffusion assay; assay type: functional; in short: as §1
Enterobacter cloacae [22] = assay: Antimicrobial activity against Enterobacter cloacae at 10 ug/disk after 24 hrs by disk diffusion assay; assay type: functional; in short: as §1
Bacillus cereus [23] = assay: Antimicrobial activity against Bacillus cereus at 1 umol/spot after 18 hrs by TLC-bioautographic method; assay type: functional; in short: as §2
Salmonella typhimurium [24] = assay: Antimicrobial activity against Salmonella Typhimurium at 10 ug/disk after 24 hrs by disk diffusion assay; assay type: functional, organism-based; conditions: Salmonella enterica subsp. enterica serovar Typhimurium; in short: as §1
Bacillus cereus [25] = assay: Antimicrobial activity against Bacillus cereus at 10 ug/disk after 24 hrs by disk diffusion assay; assay type: functional; in short: as §1
Pseudomonas aeruginosa [26] = assay: Antimicrobial activity against Pseudomonas aeruginosa at 1 umol/disk after 24 hrs by disk diffusion assay; assay type: functional; in short: as §1
Pseudomonas aeruginosa [27] = assay: Antimicrobial activity against Pseudomonas aeruginosa at 10 ug/disk after 24 hrs by disk diffusion assay; assay type: functional; in short: as §1
Staphylococcus aureus [28] = assay: Antimicrobial activity against Staphylococcus aureus at 1 umol/spot after 18 hrs by TLC-bioautographic method; assay type: functional; in short: as §2
Micrococcus flavus [29] = assay: Antimicrobial activity against Micrococcus flavus at 10 ug/disk after 24 hrs by disk diffusion assay; assay type: functional; in short: as §1
Enterobacter cloacae [30] = assay: Antimicrobial activity against Enterobacter cloacae at 1 umol/disk after 24 hrs by disk diffusion assay; assay type: functional; in short: as §1
Escherichia coli [31] = assay: Antimicrobial activity against Escherichia coli at 10 ug/disk after 24 hrs by disk diffusion assay; assay type: functional; in short: as §1
Micrococcus flavus [32] = assay: Antimicrobial activity against Micrococcus flavus at 1 umol/disk after 24 hrs by disk diffusion assay; assay type: functional; in short: as §1

Row | SMILES | inhibition zone (IZ) (Staphylococcus aureus [1]) | inhibition zone (IZ) (Bacillus cereus [2]) | inhibition zone (IZ) (Escherichia coli [3]) | inhibition zone (IZ) (Listeria monocytogenes [4]) | inhibition zone (IZ) (Escherichia coli [5]) | MBC (Listeria monocytogenes [6]) [µM] | MIC (Listeria monocytogenes [6]) [µM] | inhibition zone (IZ) (Salmonella typhimurium [7]) | MBC (Micrococcus flavus [8]) [µM] | MIC (Micrococcus flavus [8]) [µM] | MBC (Escherichia coli [9]) [µM] | MIC (Escherichia coli [9]) [µM] | MBC (Salmonella typhimurium [10]) [µM] | MIC (Salmonella typhimurium [10]) [µM] | inhibition zone (IZ) (Enterobacter cloacae [12]) | inhibition zone (IZ) (Micrococcus flavus [13]) [millimeter] | inhibition zone (IZ) (Staphylococcus aureus [14]) | inhibition zone (IZ) (Listeria monocytogenes [15]) [millimeter] | MBC (Staphylococcus aureus [16]) [µM] | MIC (Staphylococcus aureus [16]) [µM] | other results
1 | Nc1nc(-c2ccc(Nc3nc(Nc4ccccc4)nc(Nc4ccccc4)n3)cc2)cc(-c2ccc([N+](=O)[O-])cc2)n1 | inactive | inactive | inactive | inactive | inactive | 704 (≈ 400 µg/mL) | 704 (≈ 400 µg/mL) | inactive | 704 (≈ 400 µg/mL) | 352 (≈ 200 µg/mL) | 352 (≈ 200 µg/mL) | 176 (≈ 100 µg/mL) | 704 (≈ 400 µg/mL) | 352 (≈ 200 µg/mL) | inactive | 0.07 | inactive | 0.1 | 352 (≈ 200 µg/mL) | 176 (≈ 100 µg/mL) | inhibition zone (IZ) (Salmonella typhimurium [11]; Salmonella enterica subsp. enterica serovar Typhimurium): inactive; MBC (Pseudomonas aeruginosa [17]): 704 µM (≈ 400 µg/mL); MIC (Pseudomonas aeruginosa [17]): 352 µM (≈ 200 µg/mL); inhibition zone (IZ) (Pseudomonas aeruginosa [18]): inactive; MBC (Bacillus cereus [19]): 352 µM (≈ 200 µg/mL); MIC (Bacillus cereus [19]): 176 µM (≈ 100 µg/mL); MBC (Enterobacter cloacae [20]): 352 µM (≈ 200 µg/mL); MIC (Enterobacter cloacae [20]): 176 µM (≈ 100 µg/mL); inhibition zone (IZ) (Listeria monocytogenes [21]): inactive; inhibition zone (IZ) (Enterobacter cloacae [22]): inactive; inhibition zone (IZ) (Bacillus cereus [23]): inactive; inhibition zone (IZ) (Salmonella typhimurium [24]): inactive; inhibition zone (IZ) (Bacillus cereus [25]): inactive; inhibition zone (IZ) (Pseudomonas aeruginosa [26]): inactive; inhibition zone (IZ) (Pseudomonas aeruginosa [27]): inactive; inhibition zone (IZ) (Staphylococcus aureus [28]): inactive; inhibition zone (IZ) (Micrococcus flavus [29]): inactive; inhibition zone (IZ) (Enterobacter cloacae [30]): inactive; inhibition zone (IZ) (Escherichia coli [31]): inactive; inhibition zone (IZ) (Micrococcus flavus [32]): inactive
2 | Nc1nc(-c2ccc(Nc3nc(Nc4ccccc4)nc(Nc4ccccc4)n3)cc2)cc(-c2cccs2)n1 | inactive | inactive | inactive | inactive | inactive | 756 (≈ 400 µg/mL) | 756 (≈ 400 µg/mL) | inactive | 378 (≈ 200 µg/mL) | 189 (≈ 100 µg/mL) | 378 (≈ 200 µg/mL) | 189 (≈ 100 µg/mL) | 378 (≈ 200 µg/mL) | 189 (≈ 100 µg/mL) | 0.08 millimeter | 0.08 | inactive | 0.08 | 378 (≈ 200 µg/mL) | 189 (≈ 100 µg/mL) | inhibition zone (IZ) (Salmonella typhimurium [11]): 0.09 millimeter; MBC (Pseudomonas aeruginosa [17]): 756 µM (≈ 400 µg/mL); MIC (Pseudomonas aeruginosa [17]): 756 µM (≈ 400 µg/mL); inhibition zone (IZ) (Pseudomonas aeruginosa [18]): inactive; MBC (Bacillus cereus [19]): 378 µM (≈ 200 µg/mL); MIC (Bacillus cereus [19]): 189 µM (≈ 100 µg/mL); MBC (Enterobacter cloacae [20]): 378 µM (≈ 200 µg/mL); MIC (Enterobacter cloacae [20]): 189 µM (≈ 100 µg/mL); inhibition zone (IZ) (Listeria monocytogenes [21]): inactive; inhibition zone (IZ) (Enterobacter cloacae [22]): inactive; inhibition zone (IZ) (Bacillus cereus [23]): 0.09 millimeter; inhibition zone (IZ) (Salmonella typhimurium [24]): inactive; inhibition zone (IZ) (Bacillus cereus [25]): inactive; inhibition zone (IZ) (Pseudomonas aeruginosa [26]): inactive; inhibition zone (IZ) (Pseudomonas aeruginosa [27]): inactive; inhibition zone (IZ) (Staphylococcus aureus [28]): 0.03 millimeter; zone of inhibition at 10 µg/disc (Micrococcus flavus [29]; read-out: IZ): 6 mm; inhibition zone (IZ) (Enterobacter cloacae [30]): inactive; inhibition zone (IZ) (Escherichia coli [31]): inactive; inhibition zone (IZ) (Micrococcus flavus [32]): 0.04 millimeter
